Most compounds without a hit are left out; they make up all but 1.6% or so of the library.
Diaph act CS – activates diaphorase or chemically reduces, flagging diaphorase assay artifacts; Diaphorase/resazurin coupled assay, resorufin fluorescence, 16 min; hits give high values; 1 = vehicle wells, 0 = NADH-free wells; activation factor at 20 µM; 190,000 compounds, 0.005% hits;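 active = diaphorase activity raised at least twofold by the compound at 20 µM; inactive = activation factor below 2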
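test system = bacterial diaphorase enzyme (C. kluyveri) | quantity = enzyme 0.07 U/mL final | reagent = NADH substrate 0.114 mM plus resazurin dye 0.1 mM, final | incubation = 16 min enzyme reaction, ambient temperature | buffer or medium = HEPES pH 7.4 buffer with MgCl2 and Tween 20 | signal = fluorescence of resorufin, 544 nm excitation, 590 nm emission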
ABCG2 block – inhibitors of human ABCG2 transporter, ABCB1 counter-screen | 190,000 compounds, 0.1% hits | AID 1325 | Q9UNQ0 | inhibition, % at 6.6 µM | IgMXP3 cells, JC-1 efflux, flow cytometry;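 active = inhibition above 80%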;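 note: 0% = DMSO and 100% = nicardipine control wells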
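Read-out basis: Efflux inhibition in percent versus controls | Test system: ABCG2 IgMXP3 and barcoded ABCB1 CCRF-Adr cell mix | Quantity: 3 million cells/mL in well | Schedule: 10 min at 25 °C | Control set: Nicardipine as high control, DMSO as low control | Reagent: JC-1 as fluorescent efflux pump substrate | Signal: Flow cytometry of retained JC-1 fluorescence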
HMGR II inh – inhibitors of class II HMG-CoA reductase from Enterococcus faecalis | purified E. faecalis HMGR, NADPH absorbance 340 nm kinetic | inhibition, % at 10 µM | 190,000 compounds, 0.41% hits | AID 1066;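 active = inhibition above a set limit, the median over all tested compounds plus 3 SD, cut at about 9.5% in these data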;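 note: enzyme runs in reverse so mevalonate oxidation gives rising NADPH absorbance; 0% = complete reaction with DMSO and 100% = background rate lacking mevalonate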
ABCB1 inh – blocks JC-1 efflux by human ABCB1 transporter; P08183; CCRF-Adr cells, flow cytometry; inhibition, % at 6.6 µM; 190,000 compounds, 0.067% hits; in the data active = inhibition above about 40%;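 note: 0% = vehicle and 100% = reference inhibitor; higher value means more JC-1 retained so stronger ABCB1 efflux block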
NCF1 inh – blocks human p47phox regulatory protein of NADPH oxidases; P14598; p47phox/p22phox peptide binding, fluorescence polarization, 2 h; inhibition, % at 24.7 µM; 220,000 compounds, 0.53% hits; AID 1274;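 active = inhibition above about 30%, limit read from the data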;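 note: 0% = p47phox with labelled peptide and 100% = labelled peptide alone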
Target sequence (P14598 whole entry, looked up): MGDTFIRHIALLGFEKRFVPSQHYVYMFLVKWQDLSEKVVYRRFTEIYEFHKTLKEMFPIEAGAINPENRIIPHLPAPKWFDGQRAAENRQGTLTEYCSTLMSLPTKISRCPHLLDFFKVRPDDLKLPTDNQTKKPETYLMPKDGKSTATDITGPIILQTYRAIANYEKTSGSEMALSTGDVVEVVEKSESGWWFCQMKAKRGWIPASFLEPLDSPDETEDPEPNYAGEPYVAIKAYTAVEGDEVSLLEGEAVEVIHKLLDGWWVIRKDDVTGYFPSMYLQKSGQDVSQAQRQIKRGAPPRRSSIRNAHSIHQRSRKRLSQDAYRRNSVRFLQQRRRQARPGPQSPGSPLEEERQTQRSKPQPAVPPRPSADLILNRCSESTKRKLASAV
Diaphorase inh – counter-screen for diaphorase-based assays: diaphorase inhibitors and chemical oxidizers | diaphorase resazurin-to-resorufin fluorescence, NADH, 16 min; bacterial (C. kluyveri) enzyme, not human | inhibition, % at 20 µM | 190,000 compounds, 0.69% hits | AID 1217;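 active = primary screen inhibition at 20 µM above a set limit, cut at about 50% in these data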;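 note: plate controls were DMSO with full reaction for no effect and wells lacking NADH for full effect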
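System: Bacterial diaphorase enzyme (C. kluyveri) | Incubation: 16-min room-temperature incubation before reading | Benchmarks: No-NADH positive control and DMSO neutral control | Measured by: Resorufin fluorescence 544/590 nm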
* = called active by the depositor; x = no result given; + = active, no number.

SMILES | Diaph act CS | ABCG2 block | HMGR II inh | ABCB1 inh | NCF1 inh | Diaphorase inh
O=C1/C(=C\c2ccc(O)cc2)SC(=S)N1c1cccnc1 | 0.8 | 0 | 3 | 0 | -1 | 23
CCOC(=O)c1[nH]c(C)c(C(=O)OCC(=O)N(CC)C2CCS(=O)(=O)C2)c1C (stereo unspecified) | 1.1 | 8 | -3 | 0 | -7 | -5
CCC(C)C1=CC(=Nc2c(C)n(C)n(-c3ccccc3)c2=O)C=C(C(C)CC)C1=O (stereo unspecified) | 0.3 | 2 | -8 | 1 | 3 | 68*
Clc1ccc(NNc2ccnc3cc(Cl)ccc23)cc1 | 1 | 4 | 15* | 1 | -4 | -2
COc1cc(OC)cc(C(=O)NC(=S)NNC(=O)c2cnccn2)c1 | 0.3 | -1 | -6 | 0 | -2 | 68*
O=C(OC1CCCCC1)c1ccc2c(c1)C1C=CCC1C(C(=O)O)N2 (stereo unspecified) | 0.5 | -3 | -1 | -1 | 39* | 47
COc1ccc(S(=O)(=O)N(C)C)cc1NC(=O)CSc1nnc(-c2cccnc2)o1 | 0.8 | 5 | 13* | 0 | 2 | 15
COc1ccc(NC(=O)CSc2nccn2C)cc1S(N)(=O)=O | 0.9 | 2 | 10* | 0 | -3 | 5
CCN1CCN(C(c2cccs2)C(C)NC(=S)Nc2cc(C)ccc2C)CC1 (stereo unspecified) | x | x | x | x | -3 | x
Cc1c(C(=O)N2CCc3ccccc32)cnn1C | 1 | 5 | 11* | 1 | 1 | -1
CS(=O)(=O)Nc1ccc([N+](=O)[O-])cc1Oc1ccccc1 | 0.9 | 0 | 0 | 0 | -7 | 12
COc1ccc(-c2csc(NC(=S)NC(=O)c3cccs3)n2)cc1OC | 0.4 | -3 | -6 | -1 | -32 | 59*
CSC1=NSC2=NC(=O)/C(=C/c3coc4ccccc4c3=O)C(=N)N12 | 0.6 | + | -2 | 34 | -60 | 37
Cc1cc(=O)oc2cc(NC(=O)c3cc4ccccc4o3)ccc12 | 0.9 | 0 | -5 | 0 | 4 | 13
COc1ccc(C2SCCN2C(=O)c2ccc([N+](=O)[O-])cc2)cc1 (stereo unspecified) | 0.8 | 4 | -3 | 1 | -2 | 18
COc1ccc(NS(=O)(=O)c2cc(NC(=O)c3cccnc3Cl)ccc2N2CCCC2)cc1 | x | x | x | x | + | x
COc1ccc(CNc2ccc3cn[nH]c3c2)c(OC)c1OC | 0.4 | 3 | 2 | 0 | -14 | 57*
CCn1c(-c2nn(C)c(C)c2Cl)n[nH]c1=S | 0.9 | 9 | 11* | 0 | 8 | 13
Nc1[nH]nc2ncc3cc4ccccc4nc3c12 | 0.5 | 0 | -4 | 0 | -7 | 55*
Cc1cc(N)n2ncc(-c3ccc(F)cc3)c2n1 | 0.8 | 5 | 1 | 1 | -12 | 21
O=C(Nc1nnc(C2CC2)s1)c1cc(S(=O)(=O)N2CCCCC2)ccc1N1CCOCC1 | x | x | x | x | -7 | x
Cc1cc(C(=O)N2CCc3c([nH]c4ccccc34)C2c2c(F)cccc2Cl)no1 (stereo unspecified) | 0.4 | 8 | 4 | 2 | -11 | 57*
N=c1c2c(-c3ccccc3)c(-c3ccccc3)n(Cc3ccco3)c2ncn1CCCN1CCOCC1 | 1 | 4 | 11* | 0 | -11 | -5
Cc1ccccc1-c1cc2c(nn1)-c1ccccc1C2=O | 0.4 | 1 | 6 | 1 | -6 | 65*
CN1CCN(Cc2cc(COCc3ccccc3)c3cccnc3c2O)CC1 | 0.6 | -1 | -3 | 0 | 3 | 37
SMILES | Diaph act CS | ABCG2 block | HMGR II inh | ABCB1 inh | NCF1 inh | Diaphorase inh
COc1cc2c(cc1OC)C1=C(C#N)CCC(=NC(=O)c3ccco3)N1CC2 | 1.1 | 3 | -2 | 1 | -7 | -6
CS(=O)(=O)N1CCN(c2ccc(NC(=O)c3cccnc3Cl)cc2)CC1 | 1.1 | 0 | 1 | 0 | 12 | -6
Cc1ccc(C(=O)Nc2cccc(-c3cnc4ccccc4n3)c2)cc1 | 1 | 3 | -5 | 0 | -8 | 0
O=C(NCc1cccnc1)c1cc(-c2ccccc2)on1 | 0.9 | 4 | 0 | 1 | 7 | 8
Cc1ccc(C(NC(=O)N2CCOCC2)=C(Cl)Cl)cc1F | 0.6 | 0 | -7 | 0 | 42* | 44
CCCCC(=O)Nc1ccc(C(N)=O)cc1 | 0.9 | 24 | -2 | 1 | -7 | 7
CCN(Cc1ccccc1)S(=O)(=O)c1cc(C(=O)c2c(N)n(C)c(=O)n(C)c2=O)ccc1OC | 0.9 | 4 | 0 | 0 | 0 | 9
COC(=O)c1cc(C(=O)OC)cc(N2C(=O)CC(NNC(=O)c3ccc(C)cc3)C2=O)c1 (stereo unspecified) | 0.9 | 4 | -8 | -1 | 130* | 8
COc1ccc(NC(=O)Cn2cccc2)c(OC)c1 | 0.3 | 4 | -8 | 1 | -15 | 74*
O=C(O)[C@H]1CCCC[C@H]1C(=O)Nc1cc([N+](=O)[O-])ccc1F | 1.1 | 8 | -5 | 1 | 3 | -11
O=C(Nc1ccc(S(=O)(=O)Nc2ccccc2)cc1)C1COc2ccccc2O1 (stereo unspecified) | 0.8 | 5 | 15* | 0 | -17 | 21
COc1ccc(C(=O)NC(=S)Nc2cccnc2)cc1OC | 1.1 | 1 | -5 | 0 | -3 | -10
O=C1C(Cl)=C(N2CCCCC2)C(=O)C(Cl)=C1c1cnc(N2CCCCC2)s1 | 0.4 | 0 | 2 | 0 | 10 | 62*
CC(=O)Nc1ccc(-c2ccccc2)s1 | 0.9 | 3 | -3 | 0 | -8 | 8
O=C(O)c1cc(-c2ccc(N3CCOCC3)cc2)nn1-c1ccc(F)cc1F | 0.8 | -1 | -12 | -2 | 2 | 18
CC1CCCN(c2nc3c(c(=O)n(C)c(=O)n3C)n2CCSc2nc3ccccc3o2)C1 (stereo unspecified) | 0.9 | 6 | 1 | 3 | -1 | 10
Cc1ccc(S(=O)(=O)N(C)c2ccc(C)c([N+](=O)[O-])c2)cc1 | 1 | 24 | -3 | 2 | 5 | 4
CCN(CC)C1=NS(=O)(=O)c2cc([N+](=O)[O-])ccc21 | 0.9 | 2 | -1 | 1 | 56* | 5
N#CC12COC3(CCCCC3C1(C#N)C#N)OC2=N (stereo unspecified) | x | x | x | x | 5 | x

Screening results as filed in PubChem.
